One may read the inhibition as the percentage by which the read-out fell short of the control.

Bounds are passed on as bounds.

Inhibition data for 26 molecules are collected here from ChEMBL document CHEMBL1152193, “Structure-activity relationships of natural and non-natural amino acid-based amide and 2-oxoamide inhibitors of human phospholipase A(2) enzymes” (Bioorg Med Chem, 2008).

Assay [1] has as its target T1, Cytosolic phospholipase A2 (Homo sapiens) (UniProt P47712).
T1 sequence (whole entry): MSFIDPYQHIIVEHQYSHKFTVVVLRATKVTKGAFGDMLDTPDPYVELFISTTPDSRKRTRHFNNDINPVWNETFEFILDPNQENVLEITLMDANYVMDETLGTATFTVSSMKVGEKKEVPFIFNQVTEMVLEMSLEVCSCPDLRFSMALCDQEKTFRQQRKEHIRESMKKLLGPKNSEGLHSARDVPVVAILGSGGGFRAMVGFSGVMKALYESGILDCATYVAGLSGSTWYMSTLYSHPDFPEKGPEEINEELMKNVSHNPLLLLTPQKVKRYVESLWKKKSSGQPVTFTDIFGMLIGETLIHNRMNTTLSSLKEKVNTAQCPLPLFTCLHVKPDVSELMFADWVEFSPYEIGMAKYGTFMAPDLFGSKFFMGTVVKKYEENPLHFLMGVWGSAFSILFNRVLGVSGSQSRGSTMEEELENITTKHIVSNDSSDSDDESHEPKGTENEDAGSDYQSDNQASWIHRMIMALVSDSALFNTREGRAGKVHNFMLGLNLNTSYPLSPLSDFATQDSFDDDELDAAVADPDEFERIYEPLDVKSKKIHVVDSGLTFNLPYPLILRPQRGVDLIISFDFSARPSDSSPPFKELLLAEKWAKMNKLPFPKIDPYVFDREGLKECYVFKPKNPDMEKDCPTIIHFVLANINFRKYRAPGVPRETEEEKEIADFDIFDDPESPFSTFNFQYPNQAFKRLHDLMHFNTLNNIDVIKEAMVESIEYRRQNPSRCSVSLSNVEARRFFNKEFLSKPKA
Put plainly: Inhibition of human group 4A cytosolic Ca2+-dependent phospholipase A2 at 0.091 mole fraction by modified Dole assay. A digest of the protocol:
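Buffer: 100 mM HEPES pH 7.5, 90 μM CaCl2, 2 mM DTT, 0.1 mg/ml BSA. Inhibitor present at 0.091 mole fraction of the total substrate interface; percent inhibition determined.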

The target in assay [2] is T2, 85/88 kDa calcium-independent phospholipase A2 (Homo sapiens) (UniProt O60733).
T2 sequence (whole entry): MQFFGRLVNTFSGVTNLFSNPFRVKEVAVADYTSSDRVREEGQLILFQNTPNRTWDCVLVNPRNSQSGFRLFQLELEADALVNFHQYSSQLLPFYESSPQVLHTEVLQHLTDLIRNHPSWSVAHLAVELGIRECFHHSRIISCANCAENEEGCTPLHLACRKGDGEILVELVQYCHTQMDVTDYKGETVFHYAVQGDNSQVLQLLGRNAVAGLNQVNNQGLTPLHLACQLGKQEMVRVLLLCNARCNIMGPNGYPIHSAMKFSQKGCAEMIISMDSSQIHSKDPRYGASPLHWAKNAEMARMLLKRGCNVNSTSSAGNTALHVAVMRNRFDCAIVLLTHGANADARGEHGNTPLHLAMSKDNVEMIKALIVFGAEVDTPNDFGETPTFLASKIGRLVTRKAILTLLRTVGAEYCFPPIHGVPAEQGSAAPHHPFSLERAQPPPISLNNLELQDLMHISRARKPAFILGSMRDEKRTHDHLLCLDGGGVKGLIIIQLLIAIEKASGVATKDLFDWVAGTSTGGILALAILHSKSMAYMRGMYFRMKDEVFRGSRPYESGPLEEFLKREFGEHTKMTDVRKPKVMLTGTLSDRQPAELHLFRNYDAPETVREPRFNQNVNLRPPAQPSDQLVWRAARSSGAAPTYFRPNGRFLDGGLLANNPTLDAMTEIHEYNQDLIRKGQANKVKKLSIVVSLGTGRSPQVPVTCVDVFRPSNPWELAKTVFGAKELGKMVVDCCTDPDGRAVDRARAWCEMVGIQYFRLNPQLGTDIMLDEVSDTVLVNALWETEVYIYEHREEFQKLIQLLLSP
Put plainly: Inhibition of human group 6A cytosolic Ca(2+)-independent phospholipase A2 at 0.091 mole fraction by modified Dole assay.

The target of assay [3] is T3, Phospholipase A2 group V (Homo sapiens) (UniProt P39877).
T3 sequence (whole entry): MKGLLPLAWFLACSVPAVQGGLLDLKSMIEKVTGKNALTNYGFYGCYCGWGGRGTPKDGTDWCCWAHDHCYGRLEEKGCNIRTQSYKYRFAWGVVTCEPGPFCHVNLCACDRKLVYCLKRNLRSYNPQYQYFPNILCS
Put plainly: Inhibition of human group 5 Ca2+-dependent secretory phospholipase A2 at 0.091 mole fraction by modified Dole assay.

In the case of `CCCCCCCCCCCCCCC(=O)C(=O)NCCC(=O)OCC`, the values for the inhibition in assay [1], in assay [2] and in assay [3] were 44%, 51% and 59%, respectively.
The corresponding values for `CCCC[C@@H](CCC(=O)O)NC(=O)CCCCCCc1ccccc1` are below 25%, below 25% and below 25%.
On to `COC(=O)CNC(=O)CCCCCCc1ccccc1`, for which the inhibition in assay [1], in assay [2] and in assay [3] was below 25% in each case.
In the case of `CCCCCCCCCCCCCCC(=O)C(=O)N[C@@H](CCCC)CCC(=O)OC`, the results for the inhibition in assay [1], in assay [2] and in assay [3] were 87%, 78% and 86%, respectively.
With `CCCCCCCCCCCCCCC(=O)C(=O)NCCCCOCC`, the results for the inhibition in assay [1], in assay [2] and in assay [3] were 62%, 51% and 64%, respectively.
The corresponding values for `CCCCCCCCCCCCCCC(=O)C(=O)N[C@H](/C=C/C=C/C(=O)O)CCCC` are 85%, below 25% and below 25%.
Consider `CCCCCCCCCCCCCCC(=O)C(=O)NCCC(=O)OC`, for which the inhibition in assay [1] was below 25%; in assay [2], below 25%; in assay [3], 48%.
Regarding `CCCC[C@H](CCC(=O)O)NC(=O)CCCCCCc1ccccc1`, the results for the inhibition in assay [1], in assay [2] and in assay [3] were below 25%, below 25% and 95%, respectively.
Take `CC(C)(C)OC(=O)CCNC(=O)CCCCCCc1ccccc1`: the values for the inhibition in assay [1], in assay [2] and in assay [3] were 36%, 57% and 66%, respectively.
On to `C=CCOC(=O)CCCNC(=O)C(=O)CCCCCCCCCCCCCC`, for which the inhibition was 53% in assay [1], 63% in assay [2] and 38% in assay [3].
Consider `CCCCCCCCCCCCCCC(=O)C(=O)N[C@@H](CCCC)CCCCC(=O)OCC`, for which the inhibition is 62% in assay [1], 66% in assay [2] and below 25% in assay [3].
`COC(=O)CNC(=O)C(=O)CCCCCCc1ccccc1`: the results for the inhibition in assay [1], in assay [2] and in assay [3] were 54%, 31% and 30%, respectively.
Regarding `CCCCCCCCCCCCCCC(=O)C(=O)NCCCC(=O)CCCC`, the inhibition is 32% in assay [1], below 25% in assay [2] and below 25% in assay [3].
In the case of `CCCCCCCCCCCCCCC(=O)C(=O)NCC(=O)OC`, the figures for the inhibition in assay [1], in assay [2] and in assay [3] were 62%, 45% and 52%, respectively.
As for `CCCCCCCCCCCCCCC(=O)C(=O)N[C@H](CCC(=O)OC)CC(C)C`, the inhibition in assay [1] turned out to be 83%; in assay [2], 65%; in assay [3] it was 65%.
Take `CCCCCCCCCCCCCCC(=O)C(=O)NCCC(=O)OC(C)(C)C`: the inhibition in assay [1] is 79%; in assay [2], 54%; in assay [3] it was 72%.
`CCCCCCCCCCCCCCC(=O)C(=O)NCCCCC(=O)OC(C)(C)C`: the inhibition came to 74% in assay [1], 62% in assay [2] and 72% in assay [3].
As for `CCCCCCCCCCCCCCC(=O)C(=O)NCC(=O)OC(C)(C)C`, the inhibition in assay [1] stood at 80%; in assay [2], 53%; in assay [3] it was 82%.
Consider `CCCCCCCCCCCCCCC(=O)C(=O)Nc1ccc(C(=O)OCC)cc1`, for which the results for the inhibition in assay [1], in assay [2] and in assay [3] were 87%, below 25% and 78%, respectively.
The corresponding values for `CCCCCCCCCCCCCCC(=O)C(=O)NCCCCC(=O)OCC` are 31%, 35% and 47%.
Regarding `CCCCCCCCCCCCCCC(=O)C(=O)N[C@H](/C=C/C=C/C(=O)OCC)CCCC`, the figures for the inhibition in assay [1], in assay [2] and in assay [3] were 64%, 74% and 52%, respectively.
`CCCCCCCCCCCCCCC(=O)C(=O)NCCCC(=O)OCc1ccccc1`: the values for the inhibition in assay [1], in assay [2] and in assay [3] were 35%, below 25% and 38%, respectively.
With `CCCCCCCCCCCCCCC(=O)C(=O)N[C@@H](C)CCC(=O)OC(C)(C)C`, the inhibition in assay [1] turned out to be 85%; in assay [2] it was 72%; in assay [3], 87%.
Consider `CC(C)(C)OC(=O)CCNC(=O)C(=O)CCCCCCc1ccccc1`, for which the values for the inhibition in assay [1], in assay [2] and in assay [3] were 82%, 81% and 69%, respectively.
With `CCCCCCCCCCCCCCC(=O)C(=O)NCCCCC(=O)OC`, the inhibition in assay [1] was below 25%; in assay [2] it was below 25%; in assay [3], 42%.
On to `CCCCCCCCCCCCCCC(=O)C(=O)NCC(=O)OCC`, for which the inhibition in assay [1] came to 74%; in assay [2], 62%; in assay [3] it was 62%.
